Series [1] has as its system Mus musculus. Description: Neurotoxicity in Albino Swiss mouse assessed as effect on number of crossings at 10 mg/kg, ip administered 30 mins before test measured for 2 to 6 mins. Format: toxicity, organism-based. More on the design: dose 10 mg/kg, route intraperitoneal. The note with it: in vivo. In a few lines: (§1)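 Spontaneous locomotor activity in mice, recorded over 2–6 min (the swim-test observation window) or over a 30-min session. Drug was suspended in 1% aqueous Tween 80 and given ip at 10 ml/kg, 30 min beforehand, with vehicle-injected controls. Tests ran blind during the light phase (09.00–14.00 h), using 7–10 animals per dose, each used once.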

For series [2], the target named is T1, 5-hydroxytryptamine receptor 7 (Homo sapiens, UniProt P34969). Nature of the series: Displacement of [3H]-5-CT from human 5-HT7 receptor expressed in HEK293 cells after 1 hr by liquid scintillation counting. Type of series: cell-based. In a few lines: (§2)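 Competition binding with 7–9 compound concentrations, each run in triplicate. 5-HT1A, 5-HT2A and α1 sites were native. 5-HT6 used [3H]-LSD and 5-HT7 used [3H]-5-CT, both on cloned human receptors stably expressed in HEK293 cells. After incubation, samples were vacuum-filtered through GF/B filters and washed with ice-cold buffer. Bound radioactivity was counted by liquid scintillation.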
In general terms: Displacement assays read how much labelled ligand stays bound in the presence of the test substance.

In series [3] the target is 5-hydroxytryptamine receptor 2A (Rattus norvegicus, UniProt P14842). Nature of the series: Displacement of [3H]-ketanserin from 5-HT2A receptor in rat cortex by liquid scintillation counting. In a few lines: as §2
Series [4] concerns Mus musculus. Description: Neurotoxicity in Albino Swiss mouse assessed as effect on number of crossings at 10 mg/kg, ip administered 30 mins before test measured for 30 mins. Format: toxicity, organism-based. On the set-up: dose 10 mg/kg, route intraperitoneal. The note with it: in vivo, 0.5 h. In a few lines: as §1
Series [5] has as its target T2, Adrenergic receptor alpha-1 (Rattus norvegicus, UniProt P15823+P23944+P43140).
T2 sequence (P15823 whole entry): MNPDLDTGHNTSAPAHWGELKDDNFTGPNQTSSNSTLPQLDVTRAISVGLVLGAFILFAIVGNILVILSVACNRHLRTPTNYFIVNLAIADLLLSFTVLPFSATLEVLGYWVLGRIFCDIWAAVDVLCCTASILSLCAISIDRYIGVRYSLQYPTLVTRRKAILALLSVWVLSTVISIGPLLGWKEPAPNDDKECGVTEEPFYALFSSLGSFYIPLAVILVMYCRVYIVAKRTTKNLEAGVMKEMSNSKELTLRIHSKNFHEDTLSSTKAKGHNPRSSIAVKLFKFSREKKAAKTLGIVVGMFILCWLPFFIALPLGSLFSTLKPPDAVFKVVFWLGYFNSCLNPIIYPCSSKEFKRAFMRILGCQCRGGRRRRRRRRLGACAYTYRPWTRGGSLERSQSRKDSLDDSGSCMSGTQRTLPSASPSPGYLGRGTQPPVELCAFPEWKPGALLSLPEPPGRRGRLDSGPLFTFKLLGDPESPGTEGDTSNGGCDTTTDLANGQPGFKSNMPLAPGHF
T2 sequence (P23944 whole entry): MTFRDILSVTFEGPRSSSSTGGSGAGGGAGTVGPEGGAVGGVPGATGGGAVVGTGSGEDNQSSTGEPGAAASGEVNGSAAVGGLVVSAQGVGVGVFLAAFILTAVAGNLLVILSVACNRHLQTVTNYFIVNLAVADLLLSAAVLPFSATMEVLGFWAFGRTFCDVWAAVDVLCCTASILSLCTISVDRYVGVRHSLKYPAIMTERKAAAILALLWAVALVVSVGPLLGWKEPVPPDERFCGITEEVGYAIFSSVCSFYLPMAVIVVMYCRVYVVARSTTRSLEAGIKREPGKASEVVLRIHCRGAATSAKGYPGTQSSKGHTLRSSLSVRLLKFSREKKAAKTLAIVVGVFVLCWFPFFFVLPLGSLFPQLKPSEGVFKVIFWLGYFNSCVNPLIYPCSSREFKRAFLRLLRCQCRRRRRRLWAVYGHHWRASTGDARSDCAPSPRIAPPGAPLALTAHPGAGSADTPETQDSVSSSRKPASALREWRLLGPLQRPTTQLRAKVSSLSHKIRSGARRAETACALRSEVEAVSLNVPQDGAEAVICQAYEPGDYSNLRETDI
T2 sequence (P43140 whole entry): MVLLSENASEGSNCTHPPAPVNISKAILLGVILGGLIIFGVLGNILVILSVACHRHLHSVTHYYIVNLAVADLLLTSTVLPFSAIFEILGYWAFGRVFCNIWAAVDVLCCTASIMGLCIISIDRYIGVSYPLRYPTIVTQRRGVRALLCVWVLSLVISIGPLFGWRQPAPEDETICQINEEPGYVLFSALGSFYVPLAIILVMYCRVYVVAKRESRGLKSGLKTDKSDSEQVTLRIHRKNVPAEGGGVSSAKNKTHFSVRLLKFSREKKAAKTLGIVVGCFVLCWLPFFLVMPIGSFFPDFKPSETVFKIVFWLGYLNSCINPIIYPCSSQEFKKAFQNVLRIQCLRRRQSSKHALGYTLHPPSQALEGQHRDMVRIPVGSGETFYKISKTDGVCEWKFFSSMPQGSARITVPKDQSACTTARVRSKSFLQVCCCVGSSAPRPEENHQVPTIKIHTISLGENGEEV
Nature of the series: Displacement of [3H]-prazosin from alpha 1 receptor in rat cortex by liquid scintillation counting. In a few lines: as §2

For series [6], the system named is Mus musculus. Description: Antidepressant like activity in Albino Swiss mouse assessed as reduction of immobility time at 10 mg/kg, ip administered 30 mins before test measured during final 4 mins of the 6 mins session by forced swimming test (reference value: 165 +/- 9.6 sec). Format: functional. Conditions: route intraperitoneal.
Series [7] concerns Mus musculus. Nature of the series: Antidepressant like activity in Albino Swiss mouse assessed as reduction in immobility time at 10 mg/kg, ip administered 30 mins before test measured during final 4 mins of the 6 mins session by forced swimming test. Format: functional. More on the design: scale not given: the % may be the effect or the level left. The note with it: route intraperitoneal.

Series [8] has as its target T1, 5-hydroxytryptamine receptor 7. Nature of the series: Antagonist activity at human 5-HT7 receptor expressed in CHO cells assessed as inhibition of serotonin-induced intracellular cAMP accumulation preincubated for 20 mins measured after 10 mins by radioimmunoassay. Type of series: functional, cell-based. (In general: cAMP levels reflect the balance of adenylyl cyclase and phosphodiesterase activity.)

The target of series [9] is 5-hydroxytryptamine receptor 6 (Homo sapiens, UniProt P50406). Nature of the series: Displacement of [3H]-LSD from human 5-HT6 receptor expressed in HEK293 cells after 1 hr by liquid scintillation counting. Format: cell-based. In a few lines: as §2
For the next series, the system named is HEK293. Nature of the series: Selectivity ratio of Ki for 5-HT1A receptor in rat hippocampus to Ki for human 5-HT7 receptor expressed in HEK293 cells. Type of series: cell-based.
The subject of series [10] is Mus musculus. Nature of the series: Antidepressant like activity in Albino Swiss mouse assessed as reduction of immobility time at 5 mg/kg, ip administered 30 mins before test measured during final 4 mins of the 6 mins session by forced swimming test (reference value: 165 +/- 9.6 sec). Type of series: functional. Conditions: route intraperitoneal.
Series [11] has as its target T3, 5-hydroxytryptamine receptor 1A (Rattus norvegicus, UniProt P19327).
T3 sequence (P19327 whole entry): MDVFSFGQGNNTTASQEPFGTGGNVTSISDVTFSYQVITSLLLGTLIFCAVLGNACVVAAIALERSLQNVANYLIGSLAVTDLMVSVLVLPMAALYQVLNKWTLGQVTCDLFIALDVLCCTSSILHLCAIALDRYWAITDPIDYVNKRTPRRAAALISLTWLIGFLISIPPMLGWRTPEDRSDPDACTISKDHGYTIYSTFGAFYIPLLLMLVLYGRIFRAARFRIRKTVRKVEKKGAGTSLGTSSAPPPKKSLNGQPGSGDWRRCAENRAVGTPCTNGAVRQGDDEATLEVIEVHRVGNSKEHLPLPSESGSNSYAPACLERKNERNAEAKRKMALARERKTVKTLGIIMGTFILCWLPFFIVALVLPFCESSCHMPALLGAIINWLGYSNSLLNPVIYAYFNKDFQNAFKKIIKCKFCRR
Description: Displacement of [3H]-8-OH-DPAT from 5-HT1A receptor in rat hippocampus by liquid scintillation counting. Type of series: tissue-based. In a few lines:
as §2

Series [12] relates to Mus musculus. Nature of the series: Antidepressant like activity in Albino Swiss mouse assessed as reduction of immobility time at 20 mg/kg, ip administered 30 mins before test measured during final 4 mins of the 6 mins session by forced swimming test (reference value: 165 +/- 9.6 sec). Type of series: functional. The note with it: route intraperitoneal.

T1 sequence (P34969 whole entry): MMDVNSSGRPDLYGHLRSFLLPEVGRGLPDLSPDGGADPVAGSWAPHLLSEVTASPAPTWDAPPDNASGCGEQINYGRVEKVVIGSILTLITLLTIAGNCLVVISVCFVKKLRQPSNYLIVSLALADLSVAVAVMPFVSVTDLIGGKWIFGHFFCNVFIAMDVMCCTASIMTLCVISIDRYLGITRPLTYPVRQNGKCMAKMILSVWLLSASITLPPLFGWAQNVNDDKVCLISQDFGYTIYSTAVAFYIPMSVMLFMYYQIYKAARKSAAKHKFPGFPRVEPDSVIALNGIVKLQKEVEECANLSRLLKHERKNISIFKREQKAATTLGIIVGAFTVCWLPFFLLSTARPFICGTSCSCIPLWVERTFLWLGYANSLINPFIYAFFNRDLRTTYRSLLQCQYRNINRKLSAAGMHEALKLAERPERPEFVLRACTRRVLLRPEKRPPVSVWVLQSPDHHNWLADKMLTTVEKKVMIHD
Sequence of 5-hydroxytryptamine receptor 2A (P14842 whole entry): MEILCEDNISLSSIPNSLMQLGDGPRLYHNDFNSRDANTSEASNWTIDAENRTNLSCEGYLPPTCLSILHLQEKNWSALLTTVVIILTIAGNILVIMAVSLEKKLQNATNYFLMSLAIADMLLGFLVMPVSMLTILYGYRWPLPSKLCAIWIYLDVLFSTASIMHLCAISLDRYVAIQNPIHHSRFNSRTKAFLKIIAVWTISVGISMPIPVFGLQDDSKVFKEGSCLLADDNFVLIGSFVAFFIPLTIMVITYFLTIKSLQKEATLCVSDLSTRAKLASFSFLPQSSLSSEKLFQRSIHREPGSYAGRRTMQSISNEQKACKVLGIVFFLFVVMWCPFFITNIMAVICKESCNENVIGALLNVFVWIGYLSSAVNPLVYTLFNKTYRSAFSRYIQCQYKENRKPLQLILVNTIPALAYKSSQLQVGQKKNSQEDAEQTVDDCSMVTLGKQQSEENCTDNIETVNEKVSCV
Sequence of 5-hydroxytryptamine receptor 6 (P50406 whole entry): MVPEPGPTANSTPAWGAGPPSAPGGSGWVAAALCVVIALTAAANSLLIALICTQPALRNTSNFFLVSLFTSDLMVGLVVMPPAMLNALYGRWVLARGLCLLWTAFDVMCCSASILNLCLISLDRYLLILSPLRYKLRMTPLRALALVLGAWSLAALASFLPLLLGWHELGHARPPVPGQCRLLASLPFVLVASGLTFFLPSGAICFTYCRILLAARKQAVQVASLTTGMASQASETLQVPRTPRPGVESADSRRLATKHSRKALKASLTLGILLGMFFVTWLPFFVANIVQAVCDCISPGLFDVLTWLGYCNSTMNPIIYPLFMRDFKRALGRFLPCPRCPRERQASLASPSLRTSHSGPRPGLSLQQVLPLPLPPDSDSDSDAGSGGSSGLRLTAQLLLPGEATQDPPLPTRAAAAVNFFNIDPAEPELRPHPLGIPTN

A word on the Ki: it is a dissociation constant, usually derived from enzyme kinetics or from competition with a known ligand. Usually Kb stands for the equilibrium dissociation constant of an antagonist, usually derived from a functional assay. On to `CCN(CCCCN1CCC2CCCCC2C1)S(=O)(=O)c1cccc2cccnc12` (centres undefined), for which the figures for the Activity result with Mus musculus [1], in the series on Mus musculus [4] and in the series with Mus musculus [7] were “Non-toxic”, “Non-toxic” and 22%, respectively. Moreover, the Ki in series [2] came to 13 nM; in [3], 6.28 µM; in series [5], 155 nM; in [9], 1.95 µM; in series [11], 1100 nM. Besides, the figures for the Time in the series on Mus musculus [6], in the series with Mus musculus [10] and in the series with Mus musculus [12] were 128.1 s, 155.2 s and 182.3 s, respectively. In addition, the Kb in [8] amounted to 140 nM. In addition, the Ratio Ki with HEK293 amounted to 84.5.

For `CCN(CCCCCN1CCC2CCCCC2C1)S(=O)(=O)c1cccc2cccnc12` (centres undefined), the Ki in series [2] was determined as 33 nM; in [3] it was 1.79 µM; in series [5], 92 nM; in series [9], 4.59 µM; in series [11], 313 nM. Besides, the Time in the series on Mus musculus [6] came out at 158.6 s; in the series on Mus musculus [10], 144.8 s; with Mus musculus [12], 181.2 s. Further, the Kb in series [8] stood at 1300 nM. In addition, in the series with HEK293, the Ratio Ki amounted to 9.5.

As to `CC1CCN(CC[C@H]2CCCN2S(=O)(=O)c2cccc(O)c2)CC1`, the Activity result with Mus musculus [1] is on record as “Non-toxic”; in the series on Mus musculus [4], “Non-toxic”; with Mus musculus [7], 33%. For the same compound, the Time was determined as 110.8 s with Mus musculus [6], 136.1 s in the series on Mus musculus [10] and 139.3 s with Mus musculus [12].
